Results reported in ChEMBL document CHEMBL3112482, “Nonclassical antifolates, part 5. Benzodiazepine analogs as a new class of DHFR inhibitors: synthesis, antitumor testing and molecular modeling study” (Eur J Med Chem, 2014).

Key:
NCI-H23 = test: Growth inhibition of human NCI-H23 cells at 10 uM after 48 hrs; assay type: functional; settings: NCI-H23, 48 h, read-out: GI
In short: (§1)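 Single-dose primary screen in the NCI 60 human tumour cell line panel, run at the NCI facility. The panel covers nine subpanels: leukaemia, non-small cell lung, colon, CNS, melanoma, ovarian, renal, prostate and breast. Read-out was percent growth of treated cells, shown as a mean graph and reported as percent growth inhibition.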

SK-OV-3 = test: Growth inhibition of human SKOV3 cells at 10 uM after 48 hrs; assay type: functional; settings: SK-OV-3, 48 h, read-out: GI
In short: (§2)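 NCI 60-cell-line disease-oriented human tumor panel, single-dose primary screen at 10 µM. Data given as mean-graph percent growth of treated cells, reported as percent growth inhibition (GI %).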

NCI-H322M = test: Growth inhibition of human NCI-H322M cells at 10 uM after 48 hrs; assay type: functional; settings: read-out: GI; in short: as §1
MDA-MB-231 = test: Growth inhibition of human MDA-MB-231 cells at 10 uM after 48 hrs; assay type: functional; settings: MDA-MB-231, 48 h, read-out: GI; in short: as §1
[1] = Growth inhibition of human NCI-ADR-RES cells at 10 uM after 48 hrs; assay type: functional; settings: read-out: GI; in short: as §1
T47D = test: Growth inhibition of human T47D cells at 10 uM after 48 hrs; assay type: functional; settings: read-out: GI; in short: as §2
[2] = Growth inhibition of human EKVX cells at 10 uM after 48 hrs; assay type: functional; settings: read-out: GI; in short: as §1
MOLT-4 = test: Growth inhibition of human MOLT4 cells at 10 uM after 48 hrs; assay type: functional; settings: MOLT-4, 48 h, read-out: GI; in short: as §1
[3] = Growth inhibition of human OVCAR4 cells at 10 uM after 48 hrs; assay type: functional; settings: OVCAR-4, 48 h, read-out: GI; in short: as §1
HCT-15 = test: Growth inhibition of human HCT15 cells at 10 uM after 48 hrs; assay type: functional; settings: HCT-15, 48 h, read-out: GI; in short: as §1
SNB-19 = test: Growth inhibition of human SNB19 cells at 10 uM after 48 hrs; assay type: functional; settings: SNB-19, 48 h, read-out: GI; in short: as §2
[4] = Growth inhibition of human SF539 cells at 10 uM after 48 hrs; assay type: functional; settings: SF-539, 48 h, read-out: GI; in short: as §2
UACC-62 = test: Growth inhibition of human UACC62 cells at 10 uM after 48 hrs; assay type: functional; settings: UACC-62, 48 h, read-out: GI; in short: as §2
Dihydrofolate reductase = molecular target: T1, Dihydrofolate reductase (Bos taurus, UniProt P00376); test: Inhibition of bovine liver DHFR measured for every 1 min of 10 mins
T1 sequence (P00376 whole entry): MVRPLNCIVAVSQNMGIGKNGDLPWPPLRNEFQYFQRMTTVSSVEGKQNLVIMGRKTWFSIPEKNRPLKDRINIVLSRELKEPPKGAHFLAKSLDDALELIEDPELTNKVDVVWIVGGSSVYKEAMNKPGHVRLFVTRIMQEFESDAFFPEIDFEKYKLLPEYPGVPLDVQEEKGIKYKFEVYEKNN

A549 = test: Growth inhibition of human A549 cells at 10 uM after 48 hrs; assay type: functional; settings: A549, 48 h, read-out: GI; in short: as §1
[5] = Growth inhibition of human Hs 578T cells at 10 uM after 48 hrs; assay type: functional; settings: read-out: GI; in short: as §1
A498 = test: Growth inhibition of human A498 cells at 10 uM after 48 hrs; assay type: functional; settings: A498, 48 h, read-out: GI; in short: as §1
HL-60(TB) = test: Growth inhibition of human HL-60(TB) cells at 10 uM after 48 hrs; assay type: functional; settings: HL-60, 48 h, read-out: GI
In short: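 NCI 60-cell-line human tumour panel covering nine subpanels (leukaemia, non-small cell lung, colon, CNS, melanoma, ovarian, renal, prostate, breast), run at the NCI facility. Primary screen tested a single dose of each compound. Read-out was percent growth of treated cells versus untreated cells, reported from the mean graph as percentage growth inhibition.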

PC-3 = test: Growth inhibition of human PC3 cells at 10 uM after 48 hrs; assay type: functional; settings: PC-3, 48 h, read-out: GI; in short: as §1
SR = test: Growth inhibition of human SR cells at 10 uM after 48 hrs; assay type: functional; settings: read-out: GI; in short: as §2
[6] = Growth inhibition of human OVCAR5 cells at 10 uM after 48 hrs; assay type: functional; settings: OVCAR-5, 48 h, read-out: GI; in short: as §1
SNB-75 = test: Growth inhibition of human SNB75 cells at 10 uM after 48 hrs; assay type: functional; settings: SNB-75, 48 h, read-out: GI; in short: as §2
K562 = test: Growth inhibition of human K562 cells at 10 uM after 48 hrs; assay type: functional; settings: K562, 48 h, read-out: GI; in short: as §1
M14 = test: Growth inhibition of human M14 cells at 10 uM after 48 hrs; assay type: functional; settings: M14, 48 h, read-out: GI; in short: as §1
SF-268 = test: Growth inhibition of human SF268 cells at 10 uM after 48 hrs; assay type: functional; settings: SF-268, 48 h, read-out: GI; in short: as §2
[7] = Growth inhibition of human UO31 cells at 10 uM after 48 hrs; assay type: functional; settings: UO-31, 48 h, read-out: GI; in short: as §2
[8] = Growth inhibition of human UACC257 cells at 10 uM after 48 hrs; assay type: functional; settings: UACC-257, 48 h, read-out: GI; in short: as §2
[9] = Growth inhibition of human HOP92 cells at 10 uM after 48 hrs; assay type: functional; settings: HOP-92, 48 h, read-out: GI; in short: as §1
SK-MEL-28 = test: Growth inhibition of human SK-MEL-28 cells at 10 uM after 48 hrs; assay type: functional; settings: SK-MEL-28, 48 h, read-out: GI; in short: as §2
NCI-H460 = test: Growth inhibition of human NCI-H460 cells at 10 uM after 48 hrs; assay type: functional; settings: NCI-H460, 48 h, read-out: GI; in short: as §1
IGROV-1 = test: Growth inhibition of human IGROV1 cells at 10 uM after 48 hrs; assay type: functional; settings: IGROV-1, 48 h, read-out: GI; in short: as §1
[10] = Growth inhibition of human HCC2998 cells at 10 uM after 48 hrs; assay type: functional; settings: HCC 2998, 48 h, read-out: GI; in short: as §1
SK-MEL-5 = test: Growth inhibition of human SK-MEL-5 cells at 10 uM after 48 hrs; assay type: functional; settings: SK-MEL-5, 48 h, read-out: GI; in short: as §2
SW-620 = test: Growth inhibition of human SW620 cells at 10 uM after 48 hrs; assay type: functional; settings: SW-620, 48 h, read-out: GI; in short: as §2
OVCAR-3 = test: Growth inhibition of human OVCAR3 cells at 10 uM after 48 hrs; assay type: functional; settings: OVCAR-3, 48 h, read-out: GI; in short: as §1
TK-10 = test: Growth inhibition of human TK10 cells at 10 uM after 48 hrs; assay type: functional; settings: TK-10, 48 h, read-out: GI; in short: as §2
MCF7 = test: Growth inhibition of human MCF7 cells at 10 uM after 48 hrs; assay type: functional; settings: MCF7, 48 h, read-out: GI; in short: as §1

Row | SMILES | inhibition of growth at 10 µM (NCI-H23) | inhibition of growth at 10 µM (SK-OV-3) | inhibition of growth at 10 µM (NCI-H322M) | inhibition of growth at 10 µM (MDA-MB-231) | inhibition of growth at 10 µM [1] | inhibition of growth at 10 µM (T47D) | inhibition of growth at 10 µM [2] | inhibition of growth at 10 µM (MOLT-4) | inhibition of growth at 10 µM [3] | inhibition of growth at 10 µM (HCT-15) | inhibition of growth at 10 µM (SNB-19) | inhibition of growth at 10 µM [4] | inhibition of growth at 10 µM (UACC-62) | IC50 (Dihydrofolate reductase) | inhibition of growth at 10 µM (A549) | inhibition of growth at 10 µM [5] | inhibition of growth at 10 µM (A498) | inhibition of growth at 10 µM (HL-60(TB)) | inhibition of growth at 10 µM (PC-3) | inhibition of growth at 10 µM (SR) | further results
1 | Nc1nc2c(c(-c3ccc(Br)cc3)n1)CCC/C2=C\c1ccc(Br)cc1 | < 30% | < 30% | < 30% | < 30% | < 30% | < 30% | < 30% | < 30% | < 30% | < 30% | < 30% | < 30% | < 30% | 16 µM | < 30% | < 30% | < 30% | < 30% | < 30% | 54.1% | inhibition of growth at 10 µM [6]: < 30%; inhibition of growth at 10 µM (SNB-75): < 30%; inhibition of growth at 10 µM (K562): < 30%; inhibition of growth at 10 µM (M14): 38.1%; inhibition of growth at 10 µM (SF-268): < 30%; inhibition of growth at 10 µM [7]: < 30%; inhibition of growth at 10 µM [8]: < 30%; inhibition of growth at 10 µM [9]: < 30%; inhibition of growth at 10 µM (SK-MEL-28): < 30%; inhibition of growth at 10 µM (NCI-H460): < 30%; inhibition of growth at 10 µM (IGROV-1): < 30%; inhibition of growth at 10 µM [10]: 51.5%; inhibition of growth at 10 µM (SK-MEL-5): < 30%; inhibition of growth at 10 µM (SW-620): < 30%; inhibition of growth at 10 µM (OVCAR-3): < 30%; inhibition of growth at 10 µM (TK-10): < 30%; inhibition of growth at 10 µM (MCF7): 61.4%
2 | COc1ccc(/C=C2\CCCC3=C(c4ccc(OC)cc4)Nc4ccccc4N=C32)cc1 | < 30% | < 30% | < 30% | < 30% | < 30% | < 30% | < 30% | < 30% | < 30% | < 30% | < 30% | < 30% | 32% | 0.6 µM | < 30% | < 30% | < 30% | < 30% | < 30% | 46.1% | inhibition of growth at 10 µM [6]: < 30%; inhibition of growth at 10 µM (SNB-75): < 30%; inhibition of growth at 10 µM (K562): 49.1%; inhibition of growth at 10 µM (M14): < 30%; inhibition of growth at 10 µM (SF-268): < 30%; inhibition of growth at 10 µM [7]: < 30%; inhibition of growth at 10 µM [8]: < 30%; inhibition of growth at 10 µM [9]: < 30%; inhibition of growth at 10 µM (SK-MEL-28): < 30%; inhibition of growth at 10 µM (NCI-H460): < 30%; inhibition of growth at 10 µM (IGROV-1): < 30%; inhibition of growth at 10 µM [10]: < 30%; inhibition of growth at 10 µM (SK-MEL-5): < 30%; inhibition of growth at 10 µM (SW-620): < 30%; inhibition of growth at 10 µM (OVCAR-3): < 30%; inhibition of growth at 10 µM (TK-10): < 30%; inhibition of growth at 10 µM (MCF7): 44%
